Reference: ChEMBL document CHEMBL1671716, “Antimicrobial susceptibility patterns for recent clinical isolates of anaerobic bacteria in South Korea” (2010)

Key:
Parvimonas micra = assay: Antimicrobial activity against Peptostreptococcus micros after 48 hrs by agar dilution method; type: functional
Outline: (§1)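 CLSI agar dilution (M11-A7); inoculum 10^5 CFU applied by replicator; plates incubated anaerobically 48 h at 37°C. For piperacillin-tazobactam, tazobactam held constant at 4 μg/ml.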

Hoylesella oralis [1] = assay: Antimicrobial activity against Prevotella oralis assessed as percent resistant isolates after 48 hrs by agar dilution method; type: functional
Outline: (§2)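 CLSI agar dilution on recent Korean clinical anaerobe isolates. Inoculum 10^5 CFU per spot by replicator. Plates incubated in an anaerobic chamber at 37°C for 48 h. For piperacillin plus tazobactam, tazobactam was held constant at 4 μg/ml. Resistance and susceptibility rates derived from MICs.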

[2] = tested on: Parabacteroides distasonis; assay: Antimicrobial activity against Bacteroides distasonis assessed as percent resistant isolates after 48 hrs by agar dilution method; type: functional; outline: as §2
[3] = tested on: Peptostreptococcus anaerobius; assay: Antimicrobial activity against Peptostreptococcus anaerobius assessed as percent susceptible isolates after 48 hrs by agar dilution method; type: functional; outline: as §2
[4] = tested on: Bacteroides thetaiotaomicron; assay: Antimicrobial activity against Bacteroides thetaiotaomicron assessed as percent susceptible isolates after 48 hrs by agar dilution method; type: functional
Finegoldia magna [5] = assay: Antimicrobial activity against Finegoldia magna after 48 hrs by agar dilution method; type: functional; outline: as §1
Schaalia meyeri [6] = assay: Antimicrobial activity against Actinomyces meyeri assessed as percent resistant isolates after 48 hrs by agar dilution method; type: functional; outline: as §2
Finegoldia magna [7] = assay: Antimicrobial activity against Finegoldia magna assessed as percent resistant isolates after 48 hrs by agar dilution method; type: functional; outline: as §2
Prevotella intermedia [8] = assay: Antimicrobial activity against Prevotella intermedia after 48 hrs by agar dilution method; type: functional; outline: as §1
Fusobacterium nucleatum = assay: Antimicrobial activity against Fusobacterium nucleatum after 48 hrs by agar dilution method; type: functional; outline: as §1
Anaerococcus prevotii = assay: Antimicrobial activity against Anaerococcus prevotii after 48 hrs by agar dilution method; type: functional
Outline: (§3)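 MICs on clinical anaerobe isolates by the CLSI agar dilution method. Inoculum of 10^5 CFU applied with a Steers replicator. Plates incubated 48 h at 37°C in an anaerobic chamber.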

Clostridioides difficile [9] = assay: Antimicrobial activity against Clostridium difficile assessed as percent susceptible isolates after 48 hrs by agar dilution method; type: functional
Actinomyces naeslundii = assay: Antimicrobial activity against Actinomyces naeslundii after 48 hrs by agar dilution method; type: functional; outline: as §3
Bacteroides caccae [10] = assay: Antimicrobial activity against Bacteroides caccae assessed as percent resistant isolates after 48 hrs by agar dilution method; type: functional; outline: as §2
Prevotella intermedia [11] = assay: Antimicrobial activity against Prevotella intermedia assessed as percent resistant isolates after 48 hrs by agar dilution method; type: functional; outline: as §2
Bacteroides ovatus [12] = assay: Antimicrobial activity against Bacteroides ovatus after 48 hrs by agar dilution method; type: functional; outline: as §3
Schaalia odontolytica [13] = assay: Antimicrobial activity against Actinomyces odontolyticus assessed as percent susceptible isolates after 48 hrs by agar dilution method; type: functional
[14] = tested on: Porphyromonas asaccharolytica; assay: Antimicrobial activity against Porphyromonas asaccharolytica after 48 hrs by agar dilution method; type: functional; outline: as §1
Bacteroides caccae [15] = assay: Antimicrobial activity against Bacteroides caccae assessed as percent susceptible isolates after 48 hrs by agar dilution method; type: functional
[16] = tested on: Peptostreptococcus anaerobius; assay: Antimicrobial activity against Peptostreptococcus anaerobius after 48 hrs by agar dilution method; type: functional; outline: as §1
Phocaeicola vulgatus [17] = assay: Antimicrobial activity against Bacteroides vulgatus assessed as percent susceptible isolates after 48 hrs by agar dilution method; type: functional
Bifidobacterium sp. [18] = assay: Antimicrobial activity against Bifidobacterium sp. after 48 hrs by agar dilution method; type: functional; outline: as §3
Schaalia meyeri [19] = assay: Antimicrobial activity against Actinomyces meyeri assessed as percent susceptible isolates after 48 hrs by agar dilution method; type: functional
[20] = tested on: Bifidobacterium adolescentis; assay: Antimicrobial activity against Bifidobacterium adolescentis assessed as percent susceptible isolates after 48 hrs by agar dilution method; type: functional
Eggerthella lenta [21] = assay: Antimicrobial activity against Eubacterium lentum assessed as percent susceptible isolates after 48 hrs by agar dilution method; type: functional; outline: as §1
Hoylesella oralis [22] = assay: Antimicrobial activity against Prevotella oralis assessed as percent susceptible isolates after 48 hrs by agar dilution method; type: functional
Outline: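 CLSI agar dilution MIC testing of clinical isolates. 10^5 CFU spotted by replicator, plates incubated 48 h at 37°C in an anaerobic chamber. Susceptibility rates derived from the MICs.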

Bacteroides ovatus [23] = assay: Antimicrobial activity against Bacteroides ovatus assessed as percent resistant isolates after 48 hrs by agar dilution method; type: functional; outline: as §2
Bifidobacterium sp. [24] = assay: Antimicrobial activity against Bifidobacterium sp. assessed as percent susceptible isolates after 48 hrs by agar dilution method; type: functional; outline: as §1
Prevotella buccae [25] = assay: Antimicrobial activity against Prevotella buccae assessed as percent resistant isolates after 48 hrs by agar dilution method; type: functional, Segatella buccae; outline: as §2
Bacteroides fragilis = assay: Antimicrobial activity against Bacteroides fragilis assessed as percent susceptible isolates after 48 hrs by agar dilution method; type: functional
Schaalia odontolytica [26] = assay: Antimicrobial activity against Actinomyces odontolyticus assessed as percent resistant isolates after 48 hrs by agar dilution method; type: functional; outline: as §2
Clostridioides difficile [27] = assay: Antimicrobial activity against Clostridium difficile after 48 hrs by agar dilution method; type: functional
Phocaeicola vulgatus [28] = assay: Antimicrobial activity against Bacteroides vulgatus after 48 hrs by agar dilution method; type: functional; outline: as §3
Prevotella bivia [29] = assay: Antimicrobial activity against Prevotella bivia after 48 hrs by agar dilution method; type: functional; outline: as §1
Clostridium perfringens = assay: Antimicrobial activity against Clostridium perfringens after 48 hrs by agar dilution method; type: functional
Prevotella buccae [30] = assay: Antimicrobial activity against Prevotella buccae assessed as percent susceptible isolates after 48 hrs by agar dilution method; type: functional, Segatella buccae; outline: as §1
[31] = tested on: Bacteroides thetaiotaomicron; assay: Antimicrobial activity against Bacteroides thetaiotaomicron after 48 hrs by agar dilution method; type: functional; outline: as §3
[32] = tested on: Parabacteroides distasonis; assay: Antimicrobial activity against Bacteroides distasonis assessed as percent susceptible isolates after 48 hrs by agar dilution method; type: functional
Eggerthella lenta [33] = assay: Antimicrobial activity against Eubacterium lentum assessed as percent resistant isolates after 48 hrs by agar dilution method; type: functional; outline: as §2
Fusobacterium necrogenes = assay: Antimicrobial activity against Fusobacterium necrogenes after 48 hrs by agar dilution method; type: functional; outline: as §1
Eubacterium sp. [34] = assay: Antimicrobial activity against Eubacterium sp. assessed as percent resistant isolates after 48 hrs by agar dilution method; type: functional; outline: as §2
Prevotella buccae [35] = assay: Antimicrobial activity against Prevotella buccae after 48 hrs by agar dilution method; type: functional; conditions: Segatella buccae; outline: as §1
Bifidobacterium sp. [36] = assay: Antimicrobial activity against Bifidobacterium sp. assessed as percent resistant isolates after 48 hrs by agar dilution method; type: functional; outline: as §2
[37] = tested on: Bifidobacterium adolescentis; assay: Antimicrobial activity against Bifidobacterium adolescentis after 48 hrs by agar dilution method; type: functional; outline: as §3
Finegoldia magna [38] = assay: Antimicrobial activity against Finegoldia magna assessed as percent susceptible isolates after 48 hrs by agar dilution method; type: functional; outline: as §1
Prevotella bivia [39] = assay: Antimicrobial activity against Prevotella bivia assessed as percent resistant isolates after 48 hrs by agar dilution method; type: functional; outline: as §2
Eubacterium sp. [40] = assay: Antimicrobial activity against Eubacterium sp. assessed as percent susceptible isolates after 48 hrs by agar dilution method; type: functional; outline: as §1
Actinomyces israelii = assay: Antimicrobial activity against Actinomyces israelii assessed as percent resistant isolates after 48 hrs by agar dilution method; type: functional; outline: as §2

C[C@@H](O)[C@H]1C(=O)N2C(C(=O)O)=C(S[C@@H]3CN[C@H](C(=O)N(C)C)C3)[C@H](C)[C@H]12 [MEROPENEM]
98%: Activity [4] | Activity (Bacteroides caccae [15]) | Activity (Phocaeicola vulgatus [17]) | Activity [32]
0.5 µg/mL: MIC90 (Prevotella bivia [29]) | MIC90 (Prevotella buccae [35])
0.008 µg/mL: MIC (Fusobacterium nucleatum) | MIC [14] | MIC (Fusobacterium necrogenes)
0.25 µg/mL: MIC50 (Parvimonas micra) | MIC50 (Bacteroides ovatus [12]) | MIC50 [16] | MIC50 (Phocaeicola vulgatus [28]) | MIC50 [31]
0.06 µg/mL: MIC50 (Finegoldia magna [5]) | MIC50 (Prevotella intermedia [8]) | MIC90 (Prevotella intermedia [8]) | MIC50 (Anaerococcus prevotii)
0.015 µg/mL: MIC50 (Clostridium perfringens) | MIC90 (Clostridium perfringens)
0%: Activity (Hoylesella oralis [1]) | Activity [2] | Activity (Finegoldia magna [7]) | Activity (Bacteroides caccae [10]) | Activity (Prevotella intermedia [11]) | Activity (Bacteroides ovatus [23]) | Activity (Prevotella buccae [25]) | Activity (Prevotella bivia [39])
4 µg/mL: MIC90 (Parvimonas micra) | MIC90 [16]
0.125 µg/mL: MIC90 (Finegoldia magna [5]) | MIC90 (Anaerococcus prevotii) | MIC50 (Actinomyces naeslundii) | MIC50 (Bifidobacterium sp. [18]) | MIC50 (Prevotella bivia [29]) | MIC50 (Prevotella buccae [35]) | MIC50 [37]
2 µg/mL: MIC90 (Actinomyces naeslundii) | MIC90 (Bacteroides ovatus [12]) | MIC90 (Bifidobacterium sp. [18]) | MIC50 (Clostridioides difficile [27]) | MIC90 (Clostridioides difficile [27]) | MIC90 (Phocaeicola vulgatus [28]) | MIC90 [31] | MIC90 [37]
0.01 µg/mL: MIC (Parvimonas micra) | MIC [16]
100%: Activity [3] | Activity (Clostridioides difficile [9]) | Activity (Hoylesella oralis [22]) | Activity (Prevotella buccae [30]) | Activity (Finegoldia magna [38])
92%: Activity (Schaalia odontolytica [13]) | Activity (Schaalia meyeri [19]) | Activity [20] | Activity (Eggerthella lenta [21]) | Activity (Bifidobacterium sp. [24]) | Activity (Bacteroides fragilis) | Activity (Eubacterium sp. [40])
8%: Activity (Schaalia meyeri [6]) | Activity (Schaalia odontolytica [26]) | Activity (Eggerthella lenta [33]) | Activity (Eubacterium sp. [34]) | Activity (Bifidobacterium sp. [36]) | Activity (Actinomyces israelii)
